The source made the active and inactive calls. The rule behind the calls is not given here.
Legend:
[1] = system: T-cell line; assay: Immunosuppressive activity in human T cells assessed as reduction in anti-CD3/anti-CD28 antibody-induced cell proliferation incubated for 72 hrs by CFSE based flow cytometry; type: functional
In short: (§1)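 Cells (10^6 cells/mL) labelled with 2.5 μM CFSE at 37 °C for 10 min. T cells from healthy donors (95% purity) were activated with plate-bound anti-CD3 (2 μg/mL) plus soluble anti-CD28 (1 μg/mL). Alternatively, PBMCs were mixed with equal numbers of 3000-rad-irradiated allogeneic PBMCs. Cells were cultured with or without drug for 72 h in RPMI 1640 with 10% FBS, and CFSE dilution was read by flow cytometry. Unstimulated cells served as 0% and stimulated untreated cells as 100%. IC50 was calculated from these.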

[2] = system: T-cell line; assay: Induction of cell cycle arrest in anti-CD3/anti-CD28 antibody-stimulated human T cells assessed as accumulation at S phase at 0.1 uM incubated for 72 hrs by flow cytometry (reference value: 18.1%); type: functional
[3] = system: T-cell line; assay: Effect on anti-CD3/anti-CD28 antibody-induced cell activation in human T cells assessed as effect on CD69 expression at 0.2 uM incubated for 24 hrs by flow cytometry (reference value: 41.2%); type: functional
[4] = system: T-cell line; assay: Induction of cell cycle arrest in anti-CD3/anti-CD28 antibody-stimulated human T cells assessed as accumulation at S phase at 0.2 uM incubated for 72 hrs by flow cytometry (reference value: 18.1%); type: functional
[5] = system: T-cell line; assay: Effect on anti-CD3/anti-CD28 antibody-induced cell activation in human T cells assessed as effect on CD25 expression at 0.2 uM incubated for 24 hrs by flow cytometry (reference value: 69.1%); type: functional
[6] = system: T-cell line; assay: Inhibition of IL6 production in anti-CD3/anti-CD28 antibody-stimulated human T cells at 0.2 to 5 uM incubated for 48 hrs by ELISA; type: functional, cell-based
In short: (§2)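 Human T cells (10^6 cells/mL) treated with 0.2, 1 or 5 μM drug, LY-294002 (50 μM) or vehicle and activated with anti-CD3 (2 μg/mL) plus soluble anti-CD28 (1 μg/mL) for 48 h. Supernatant IL-6 and IL-17 were quantified by ELISA against recombinant cytokine standard curves. Mean ± SEM, n = 5 per group, three independent experiments.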

[7] = system: T-cell line; assay: Effect on anti-CD3/anti-CD28 antibody-induced cell activation in human T cells assessed as effect on CD69 expression at 5 uM incubated for 24 hrs by flow cytometry (reference value: 41.2%); type: functional
[8] = system: T-cell line; assay: Effect on anti-CD3/anti-CD28 antibody-induced cell activation in human T cells assessed as effect on CD69 expression at 0.2 to 5 uM incubated for 24 hrs by flow cytometry; type: functional, cell-based
[9] = system: T-cell line; assay: Induction of cell cycle arrest in anti-CD3/anti-CD28 antibody-stimulated human T cells assessed as accumulation at G2/M phase at 0.2 uM incubated for 72 hrs by flow cytometry (reference value: 15.3%); type: functional
[10] = system: T-cell line; assay: Cytotoxicity in human T cells assessed as reduction in cell viability at 20 to 320 uM incubated for 72 hrs by CCK8 assay; type: cell-based
In short: (§3)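 Naive human T cells or PBMCs (10^6 cells/mL) exposed to 20, 40, 80, 160 or 320 μM or vehicle for 72 h. Viability read by CCK-8 as OD450, with untreated cells set to 100%. Mean ± SEM, n = 5 per group, three independent experiments.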

[11] = system: T-cell line; assay: Induction of cell cycle arrest in anti-CD3/anti-CD28 antibody-stimulated human T cells assessed as accumulation at G2/M phase at 1 uM incubated for 72 hrs by flow cytometry (reference value: 15.3%); type: functional
[12] = system: T-cell line; assay: Induction of cell cycle arrest in anti-CD3/anti-CD28 antibody-stimulated human T cells assessed as accumulation at G0/G1 phase at 1 uM incubated for 72 hrs by flow cytometry (reference value: 66.6%); type: functional
[13] = system: T-cell line; assay: Effect on anti-CD3/anti-CD28 antibody-induced cell activation in human T cells assessed as effect on CD25 expression at 5 uM incubated for 24 hrs by flow cytometry (reference value: 69.1%); type: functional
[14] = system: PBMC; assay: Cytotoxicity in human PBMC cells assessed as reduction in cell viability at 20 to 320 uM incubated for 72 hrs by CCK8 assay; type: cell-based; in short: as §3
[15] = system: T-cell line; assay: Effect on anti-CD3/anti-CD28 antibody-induced cell activation in human T cells assessed as effect on CD25 expression at 0.2 to 5 uM incubated for 24 hrs by flow cytometry; type: functional, cell-based
[16] = system: T-cell line; assay: Induction of cell cycle arrest in anti-CD3/anti-CD28 antibody-stimulated human T cells assessed as accumulation at G0/G1 phase at 0.2 uM incubated for 72 hrs by flow cytometry (reference value: 66.6%); type: functional
[17] = system: T-cell line; assay: Induction of cell cycle arrest in anti-CD3/anti-CD28 antibody-stimulated human T cells assessed as accumulation at S phase at 1 uM incubated for 72 hrs by flow cytometry (reference value: 18.1%); type: functional
[18] = system: T-cell line; assay: Effect on anti-CD3/anti-CD28 antibody-induced cell activation in human T cells assessed as effect on CD25 expression at 1 uM incubated for 24 hrs by flow cytometry (reference value: 69.1%); type: functional
[19] = system: T-cell line; assay: Induction of cell cycle arrest in anti-CD3/anti-CD28 antibody-stimulated human T cells assessed as accumulation at G0/G1 phase at 5 uM incubated for 72 hrs by flow cytometry (reference value: 66.6%); type: functional
[20] = system: T-cell line; assay: Inhibition of IL17 production in anti-CD3/anti-CD28 antibody-stimulated human T cells at 0.2 to 5 uM incubated for 48 hrs by ELISA; type: functional, cell-based; in short: as §2
[21] = system: T-cell line; assay: Induction of cell cycle arrest in anti-CD3/anti-CD28 antibody-stimulated human T cells assessed as accumulation at S phase at 5 uM incubated for 72 hrs by flow cytometry (reference value: 18.1%); type: functional
[22] = system: T-cell line; assay: Effect on anti-CD3/anti-CD28 antibody-induced cell activation in human T cells assessed as effect on CD69 expression at 1 uM incubated for 24 hrs by flow cytometry (reference value: 41.2%); type: functional
[23] = system: T-cell line; assay: Induction of cell cycle arrest in anti-CD3/anti-CD28 antibody-stimulated human T cells assessed as accumulation at G2/M phase at 5 uM incubated for 72 hrs by flow cytometry (reference value: 15.3%); type: functional
[24] = system: T-cell line; assay: Immunosuppressive activity in human T cells assessed as reduction in alloantigen stimulation-induced cell proliferation incubated for 72 hrs by CFSE based flow cytometry; type: functional; in short: as §1
[25] = system: T-cell line; assay: Effect on anti-CD3/anti-CD28 antibody-induced cell activation in human T cells assessed as effect on CD25 expression at 0.1 uM incubated for 24 hrs by flow cytometry (reference value: 69.1%); type: functional
[26] = system: T-cell line; assay: Effect on anti-CD3/anti-CD28 antibody-induced cell activation in human T cells assessed as effect on CD69 expression at 0.1 uM incubated for 24 hrs by flow cytometry (reference value: 41.2%); type: functional

`O=C1[C@H]2CN3CCC[C@]45CC[C@@]6(Nc7ccccc7[C@@]26[C@@H]34)[C@@]1(O)C5` was tested, and the IC50 [1] was 25.4 µM.
With `COC(=O)N1c2c(OC)cccc2[C@@]23[C@H]4CN5CCC[C@@](CC[C@]12C(=O)O)(CC4=O)[C@H]53` the IC50 [1] was 27.8 µM.
`C[N+]12CCC[C@]34CC[C@@]5(Nc6ccccc6[C@]5(CC1)[C@H]32)[C@H](C(=O)[O-])C4` (some centres undefined) was tested, and the IC50 [1] was 21.6 µM.
For `CC(=O)O[C@H]1C(=O)[C@@]2(C)[C@H]([C@H](OC(=O)c3ccccc3)[C@]3(O)C[C@H](OC(=O)[C@H](O)[C@@H](NC(=O)c4ccccc4)c4ccccc4)C(C)=C1C3(C)C)[C@]1(OC(C)=O)CO[C@@H]1C[C@@H]2O` [PACLITAXEL], the Activity [2] was 16.9%.
`CC[C@]12CCCn3ccc(c31)-c1ccccc1NC(=O)CC2` [RHAZINILAM] was tested, and the Activity [3] was 41.1%, the Activity [4] was 16.8% and the Activity [5] was 68.8%. The inhibition [6] was “Active”, the Activity [7] was 41.6% and the Activity [8] was “inactive”. The Activity [9] was 16.7%, the Activity [10] was “Non-Toxic” and the Activity [11] was 22.9%. The Activity [12] was 57.4%, the Activity [13] was 69.3% and the Activity [14] was “Non-Toxic”. For the same compound, the Activity [15] was “inactive”, the Activity [16] was 66.5% and the Activity [17] was 19.7%. The Activity [18] was 70.3%, the Activity [19] was 42.1% and the inhibition [20] was “Active”. It also gave an IC50 [1] of 1 µM, an Activity [21] of 17.6% and an Activity [22] of 42.4%. For the same compound, the Activity [23] was 40.3% and the IC50 [24] was 1.1 µM.
`C=CC[C@@H]1/C=C(\C)C[C@H](C)C[C@H](OC)[C@H]2O[C@@](O)(C(=O)C(=O)N3CCCC[C@H]3C(=O)O[C@H](/C(C)=C/[C@@H]3CC[C@@H](O)[C@H](OC)C3)[C@H](C)[C@@H](O)CC1=O)[C@H](C)C[C@@H]2OC` [TACROLIMUS ANHYDROUS] gave an Activity [25] of 6.8% and an Activity [26] of 13.1%.
